Assay results as given in ChEMBL document CHEMBL1125125, “Thiazolo[4,5-d]pyrimidine nucleosides. The synthesis of certain 3-beta-D-ribofuranosylthiazolo[4,5-d]pyrimidines as potential immunotherapeutic agents” (J Med Chem, 1990).

Key:
Semliki Forest virus [1] = experiment: Effect against semliki forest virus infection in mice at an ip dose of 100 mg/kg; type: functional; conditions: route intraperitoneal
Procedure, shortened: (§1)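 Female Swiss Webster mice (about 20 g) received compound or placebo ip in aqueous 2% sodium bicarbonate as half-daily doses at -24 and -18 h before virus. […] Read-outs were survivors/total over 21 days and mean survival time of mice that died. Mice dying within a day or two of dosing were excluded. Significance was by two-tailed Fisher exact test.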

YAC-1 [2] = experiment: (§2) In vivo effect on murine NK cell activity in isolated CBA/CaJ mice spleen cells and cytotoxicity measured against YAC-1 cells at a targetor ratio 100:1; type: organism-based; conditions: mouse
Procedure, shortened: (§3)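 Female CBA/CaJ mice aged 6–8 weeks, two per group, received 150 mg/kg ip in 2% aqueous sodium bicarbonate as 75 mg/kg bid for one day; the placebo was vehicle. After 24 h, spleen cells were pooled and tested against YAC-1 targets in a 4-h 51Cr-release assay, in triplicate, at the stated effector:target ratio.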

Mus musculus [3] = species: Mus musculus; experiment: Ability to activate CBA/CaJ Mice spleen cells to proliferate in vitro by measuring new DNA synthesis in a [3H]thymidine incorporation assay at 0.05 mM; type: functional
Procedure, shortened: (§4)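 Spleen cells from CBA/CaJ mice, 1 × 10^5 per 0.2 mL, cultured with compound for 48 h in total. [3H]thymidine (0.5 μCi/0.02 mL) was added after 24 h, then cells were harvested and uptake was counted in a β-counter. Results are CPM as mean ± SD of quadruplicate assays.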

Mus musculus [4] = species: Mus musculus; experiment: Ability to activate CBA/CaJ Mice spleen cells to proliferate in vitro by measuring new DNA synthesis in a [3H]thymidine incorporation assay at 0 mM; type: functional; procedure, shortened: as §4
YAC-1 [5] = experiment: (§5) In vivo effect on murine NK cell activity in isolated CBA/CaJ mice spleen cells and cytotoxicity measured against YAC-1 cells at a targetor ratio 50:1; type: organism-based; conditions: mouse; procedure, shortened: as §3
Mus musculus [6] = species: Mus musculus; experiment: Ability to activate CBA/CaJ Mice spleen cells to proliferate in vitro by measuring new DNA synthesis in a [3H]thymidine incorporation assay at 0.01 mM; type: functional; procedure, shortened: as §4
Mus musculus [7] = species: Mus musculus; experiment: Ability to activate CBA/CaJ Mice spleen cells to proliferate in vitro by measuring new DNA synthesis in a [3H]thymidine incorporation assay at 0.40 mM; type: functional; procedure, shortened: as §4
Semliki Forest virus [8] = experiment: Effect against semliki forest virus infection in mice at an ip dose of 100 mg/kg; 6/12; type: functional; conditions: route intraperitoneal; procedure, shortened: as §1
Mus musculus [9] = species: Mus musculus; experiment: Ability to activate CBA/CaJ Mice spleen cells to proliferate in vitro by measuring new DNA synthesis in a [3H]thymidine incorporation assay at 0.20 mM; type: functional; procedure, shortened: as §4
Semliki Forest virus [10] = experiment: Effect against semliki forest virus infection in mice at an ip dose of 200 mg/kg; type: functional; conditions: route intraperitoneal; procedure, shortened: as §1
Semliki Forest virus [11] = experiment: Effect against semliki forest virus infection in mice at an ip dose of 200 mg/kg; 9/12; type: functional; conditions: route intraperitoneal; procedure, shortened: as §1
Semliki Forest virus [12] = experiment: Effect against semliki forest virus infection in mice at an ip dose of 100 mg/kg; 11/12; type: functional; conditions: route intraperitoneal; procedure, shortened: as §1
Semliki Forest virus [13] = experiment: Effect against semliki forest virus infection in mice at an ip dose of 200 mg/kg; 11/12; type: functional; conditions: route intraperitoneal; procedure, shortened: as §1
YAC-1 [14] = experiment: In vivo effect on murine NK cell activity in isolated CBA/CaJ mice spleen cells and cytotoxicity measured against YAC-1 cells at a targetor ratio 50:1.; type: functional, Mus musculus; procedure, shortened: as §3
Mus musculus [15] = experiment: Effect against semliki forest virus infection in mice at an ip dose of 100 mg/kg.; type: functional; conditions: route intraperitoneal; procedure, shortened: as §1
Mus musculus [16] = experiment: Effect against semliki forest virus infection in mice at an ip dose of 200 mg/kg; 2/11; type: functional; conditions: route intraperitoneal; procedure, shortened: as §1
Mus musculus [17] = experiment: Effect against semliki forest virus infection in mice at an ip dose of 100 mg/kg; 0/12; type: functional; conditions: route intraperitoneal; procedure, shortened: as §1
Mus musculus [18] = experiment: Effect against semliki forest virus infection in mice at an ip dose of 200 mg/kg.; type: functional; conditions: route intraperitoneal; procedure, shortened: as §1
YAC-1 [19] = experiment: In vivo effect on murine NK cell activity in isolated CBA/CaJ mice spleen cells and cytotoxicity measured against YAC-1 cells at a targetor ratio 100:1.; type: functional, Mus musculus; procedure, shortened: as §3
Mus musculus [20] = experiment: Effect against semliki forest virus infection in mice at an ip dose of 200 mg/kg''; 11/11; type: functional; conditions: route intraperitoneal; procedure, shortened: as §1
Mus musculus [21] = experiment: Effect against semliki forest virus infection in mice at an ip dose of 100 mg/kg; 4/9; type: functional; conditions: route intraperitoneal; procedure, shortened: as §1
Semliki Forest virus [22] = experiment: Effect against semliki forest virus infection in mice at an ip dose of 200 mg/kg; 3/12; type: functional; conditions: route intraperitoneal; procedure, shortened: as §1
YAC-1 [23] = experiment: as §5; type: functional, Mus musculus; procedure, shortened: as §3
YAC-1 [24] = experiment: as §2; type: functional, Mus musculus; procedure, shortened: as §3

## Cn1c(=O)n(C2O[C@H](CO)[C@@H](O)[C@H]2O)c2nc(N)nc(O)c21 (stereo not given in full)
Semliki Forest virus [1]
  Mean survival time: 7.7 days
YAC-1 [2]
  Cytotoxicity: 57.89%
Mus musculus [3]
  CPM: 35980
Mus musculus [4]
  CPM: 2000
YAC-1 [5]
  Cytotoxicity: 58.8%
Mus musculus [6]
  CPM: 6012
Mus musculus [7]
  CPM: 94100
Semliki Forest virus [8]
  Survivors: 50%
Mus musculus [9]
  CPM: 72000
Semliki Forest virus [10]
  Mean survival time: 6.3 days
Semliki Forest virus [11]
  Survivors: 75%

## Nc1nc2c(sc(=O)n2[C@@H]2O[C@H](CO)[C@@H](O)[C@H]2O)c(=O)[nH]1 [ISATORIBINE]
Semliki Forest virus [1]
  Mean survival time: 8 days
YAC-1 [2]
  Cytotoxicity: 67.8%
Mus musculus [3]
  CPM: 54150
Semliki Forest virus [12]
  Survivors: 92%
Mus musculus [4]
  CPM: 2000
YAC-1 [5]
  Cytotoxicity: 74.8%
Mus musculus [6]
  CPM: 12000
Mus musculus [7]
  CPM: 107000
Mus musculus [9]
  CPM: 96680
Semliki Forest virus [13]
  Survivors: 92%
Semliki Forest virus [10]
  Mean survival time: 6 days

## Nc1nc2c(nc(Br)n2[C@@H]2O[C@H](CO)[C@@H](O)[C@H]2O)c(=O)[nH]1
YAC-1 [14]
  Cytotoxicity: 31.33%
Mus musculus [3]
  CPM: 4835
Mus musculus [4]
  CPM: 5204
Mus musculus [15]
  Mean survival time: 7.7 days
Mus musculus [6]
  CPM: 4387
Mus musculus [7]
  CPM: 16771
Mus musculus [16]
  Survivors: 18%
Mus musculus [17]
  Survivors: 0%
Mus musculus [9]
  CPM: 9199
Mus musculus [18]
  Mean survival time: 7.1 days
YAC-1 [19]
  Cytotoxicity: 45.44%

## Nc1nc(O)c2sc(=S)n(C3O[C@H](CO)[C@@H](O)[C@H]3O)c2n1 (stereo not given in full)
YAC-1 [14]
  Cytotoxicity: 28.89%
Mus musculus [3]
  CPM: 15711
Mus musculus [20]
  Survivors: 100%
Mus musculus [4]
  CPM: 3111
Mus musculus [15]
  Mean survival time: 7 days
Mus musculus [6]
  CPM: 4230
Mus musculus [7]
  CPM: 53493
Mus musculus [21]
  Survivors: 44%
Mus musculus [9]
  CPM: 43779
Mus musculus [18]
  Mean survival time: >21 days
YAC-1 [19]
  Cytotoxicity: 41.38%

## Nc1nc(O)c2nc(S)n([C@@H]3O[C@H](CO)[C@@H](O)[C@H]3O)c2n1
Semliki Forest virus [1]
  Mean survival time: 8 days
Mus musculus [3]
  CPM: 5372
Mus musculus [4]
  CPM: 3633
Mus musculus [6]
  CPM: 3911
Mus musculus [7]
  CPM: 40690
Semliki Forest virus [8]
  Survivors: 50%
Semliki Forest virus [22]
  Survivors: 25%
YAC-1 [23]
  % cytotoxicity: 43.53%
Mus musculus [9]
  CPM: 23092
YAC-1 [24]
  % cytotoxicity: 61.33%
Semliki Forest virus [10]
  Mean survival time: 7.5 days
